Screening data (PubChem)
HNF4A DNA FP – change in binding of human HNF4A to DNA, primary screen, biochemical, fluorescence polarization, FITC-DNA; 1 h; activity change, % at 10 µM; actives 0.3% (n = 360,000); AID 1224865, 2016; Hepatocyte nuclear factor 4-alpha (Homo sapiens), P41235; in the data active = activity change above about 30%, passing the limit was not always enough
TPT1 inh – Candida albicans TPT1 enzyme inhibitors, primary screen, biochemical, fluorescence polarization | recombinant caTPT1, FP RNA substrate dephosphorylation | inhibition, % at 5 µM | tRNA 2'-phosphotransferase TPT1 (Candida albicans SC5314) | actives 0.81% (n = 300,000);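 active = inhibition above the mean of all tested compounds plus 3 SD, set per screening campaign, cut at about 24% in these data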;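 note: plate controls were DMSO alone for no effect and ferristatin control at 100 nM for full effect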
Rtt109 Vps75 – inhibitors of C. albicans Rtt109/Vps75 HAT, primary screen, biochemical, ThioGlo CoA-SH fluorescence, plate reader; actives 0.16% (n = 330,000); purified Rtt109/Vps75, 4 h; inhibition, % at 34.9 µM; Histone acetyltransferase RTT109 (Candida albicans (strain SC5314 / ATCC MYA-2876)), …;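 active = inhibition of at least 50% in every replicate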
Target sequence (Q5AAJ8 whole entry, looked up): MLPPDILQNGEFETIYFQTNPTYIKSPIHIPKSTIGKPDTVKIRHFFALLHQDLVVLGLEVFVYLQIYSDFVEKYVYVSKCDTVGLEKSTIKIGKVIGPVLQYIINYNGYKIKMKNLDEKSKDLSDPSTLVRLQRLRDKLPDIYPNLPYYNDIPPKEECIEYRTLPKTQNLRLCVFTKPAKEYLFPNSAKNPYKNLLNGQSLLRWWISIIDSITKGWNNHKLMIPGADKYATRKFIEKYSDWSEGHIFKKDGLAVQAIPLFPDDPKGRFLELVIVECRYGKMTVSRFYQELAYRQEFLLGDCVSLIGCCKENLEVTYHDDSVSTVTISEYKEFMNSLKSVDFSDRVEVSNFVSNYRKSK
CSN deneddyl inh – inhibitors of CSN-mediated cullin deneddylation, primary screen, biochemical, fluorescence polarization, uHTS; Purified CSN, SCF-Nedd8-OG deneddylation; COP9 signalosome complex subunit 5 (Homo sapiens), Q92905; inhibition, % at 12.5 µM; AID 651999, 2013; actives 0.38% (n = 360,000);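 active = pattern-corrected inhibition above about 35%, with an unprinted fluorescence ratio check between 0.5 and 1.5, limit read from the data, passing the limit was not always enough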;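 note: 0% = enzyme with substrate and 100% = substrate without enzyme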
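Assay system: HEK293T-derived human Csn5 enzyme; quantity: 0.24 nM enzyme; medium: Tris/NaCl/DTT buffer, pH 7.5; also added: substrate SCFSkp2-Nedd8OG, 10 nM; doses: 12.5 µM compound; schedule: 90 min reaction at room temperature; signal: FP; read-out: % inhibition of substrate cleavage by Csn5; benchmarks: substrate-only high control, full reaction low control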
caTPT1 confirm – Candida albicans TPT1 inhibitors, confirmation, biochemical, fluorescence polarization, triplicate | shares compounds with TPT1 inh | recombinant caTPT1, RNase T1 coupled | inhibition, % at 5 µM | actives 74% (n = 2,400);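 active = inhibition above the primary screen limit, the mean inhibition of all tested compounds plus 3 SD, cut at about 25% in these data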
RNase T1 counter – RNase T1 inhibitors, counter-screen for TPT1 inhibitor project, biochemical, fluorescence polarization; shares compounds with TPT1 inh; RNase T1 cleavage, 1536-well; inhibition, % at 5 µM; actives 83% (n = 2,400); AID 2153, 2009;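 active = inhibition above the solvent-only control well mean plus 3 SD, limit set per screening run, cut at about 23% in these data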;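 note: plate controls were DMSO wells with enzyme for no effect and wells without RNase T1 for full effect; inhibitors block cleavage so intact labeled substrate keeps polarization high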
Target sequence (P00651 whole entry, looked up): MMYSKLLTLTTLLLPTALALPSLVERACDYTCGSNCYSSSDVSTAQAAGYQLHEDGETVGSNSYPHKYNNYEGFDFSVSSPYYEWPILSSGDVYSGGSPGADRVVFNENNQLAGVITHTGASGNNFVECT
Numbers without * were called inactive; ? = inconclusive; . = not tested or not shown; + = active, no number. Most compounds without a hit are left out; they make up all but 1.2% or so of the library.

SMILES | HNF4A DNA FP | TPT1 inh | Rtt109 Vps75 | CSN deneddyl inh | caTPT1 confirm | RNase T1 counter
O=C(Cc1ccccc1)Nn1c(O)c(/C=C2\C=Nc3ccccc32)sc1=S | 53* | 139* | 2 | 9 | 94* | 105*
CCOC1=C/C(=C/c2c(N)n3nc(CC(=O)N4CCCCC4)sc3nc2=O)C=CC1=O | 11 | 10 | ? | 24 | . | .
Cc1c(N=C2N=C(NC(=O)c3cccs3)c3ccccc32)c(=O)n(-c2ccccc2)n1C | 48 | 85* | 23 | 34 | 113* | 113*
CCn1c(SCC(=O)Nc2cccc(NC(C)=O)c2)nnc1-c1ccco1 | 3 | -2 | 2 | 3 | . | .
Cc1ccc(C2C3CSCC=C3C(C#N)=C(N)C2(C#N)C#N)cc1 (centres undefined) | 17 | 27* | . | 9 | 19 | 29*
Cc1cc2cc(C)c(NCCNC(=O)c3cccc(F)c3)nc2cc1C | 4 | 1 | -7 | -4 | . | .
C[C@H](NS(=O)(=O)c1ccccc1F)C(=O)OCC(=O)Nc1ccc2c(c1)OCCO2 | 0 | . | 9 | -1 | . | .
CCN(CC)c1ccc(/C=C2/C(=O)ON=C2C)cc1 | 9 | 117* | 36 | 29 | 132* | 134*
CCOC(=O)COc1ccc(S(=O)(=O)N2CCN(c3ccccc3F)CC2)cc1 | 1 | 109* | . | 5 | 7 | 10
CCN(Cc1ccccc1)C(=O)Cn1cc(S(=O)(=O)NC)c(S(=O)(=O)NC)c1 | 2 | -6 | 1 | 4 | . | .
CCc1ccc(CN2CCN(c3ncccn3)CC2)cc1 | 4 | 0 | -9 | 0 | . | .
COCCc1ccc(OC2(C)CCN(Cc3cccn3-c3nccs3)C2)cc1 (centres undefined) | -1 | . | . | 3 | . | .
CCC1NC(=O)c2cccnc2-n2c1nc1ccc(F)cc1c2=O (centres undefined) | 0 | . | . | 2 | . | .
N=c1c(S(=O)(=O)c2ccccc2)cc2c(=O)n3ccccc3nc2n1Cc1ccco1 | -2 | 26* | -22 | 26 | 9 | 17
CCN(CC)CCCNC(=O)c1cc2c(-c3cccc(OC)c3)nn(C)c2s1 | 3 | 37* | 0 | 1 | 4 | 5
Cc1ccc2c(c1)N(CC(=O)Nc1ccccc1F)C(=O)C(C)O2 (centres undefined) | 1 | . | -1 | -2 | . | .
CC(C)(C)NC(=S)N/N=C\c1ccc(-c2ccc([N+](=O)[O-])cc2)o1 | 64* | 92* | . | 0 | 98* | 103*
COc1ccc(NC(=O)CN(c2ccc(OC)c(Cl)c2)S(=O)(=O)c2ccccc2)c(OC)c1 | 0 | 2 | 9 | -1 | . | .
CCC(c1nnc(SCc2nc3ccccc3s2)n1Cc1ccccc1)N(C)C (centres undefined) | 2 | 8 | 3 | -4 | . | .
NC(=O)c1nsc(C(=O)N(CC(=O)NC2CCCCC2)Cc2ccc(F)cc2)c1N | 1 | 2 | -9 | -2 | . | .
Cc1ccsc1/C=C/C1=Cc2c(sc(NC(=O)CSc3n[nH]c(N)n3)c2C#N)C(C)(C)C1 | -2 | 23 | 5 | 32 | . | .
COc1ccccc1NC(=O)Nc1sccc1-c1nc2ccccc2s1 | 16 | 33* | . | 10 | 34* | 49*
N#CC(C#N)=C/C=C(\Nc1ccc(Cl)cc1)c1ccc(Cl)cc1 | 1 | 70* | 1 | 108 | 13 | 19
COC(=O)c1c(NC(C)=O)sc2c1CCCC2 | -2 | -4 | -5 | -4 | . | .
COC(=O)c1cn(NC(=O)/C=C/c2cc(OC)ccc2OC)c(=O)c2ccccc12 | -5 | 2 | -15 | -1 | . | .
SMILES | HNF4A DNA FP | TPT1 inh | Rtt109 Vps75 | CSN deneddyl inh | caTPT1 confirm | RNase T1 counter
Cc1cccc(N/C=C/c2onc(C)c2[N+](=O)[O-])c1 | 3 | 62* | 6 | 1 | 64* | 73*
O=S(=O)(/C=C/c1ccccc1)Nc1ccc(N2CCOCC2)cc1 | 1 | 3 | -1 | -4 | . | .
CCCCCCNC(=O)C(C#N)c1nc2ccccc2nc1N1CCCC1 (centres undefined) | 37 | 63* | 1 | 40* | 28* | 33*
CC(C)(C)NC(=O)CSc1nc(O)cc(=O)n1-c1ccccc1F | 78* | 109* | 11 | 56* | 84* | 94*
COC(=O)c1ccc2c(c1)N(Cc1nc(-c3ccc(Cl)cc3)oc1C)C(=O)C1CCCN21 (centres undefined) | 27 | 4 | 5 | -1 | . | .
COc1cccc(S(=O)(=O)Nc2ccc(C(=O)NCc3ccco3)cc2)c1 | -2 | 28* | 4 | 5 | 6 | 9
COc1ccc(/C=N/Nc2ccc([N+](=O)[O-])cc2S(=O)(=O)N2CCN(C)CC2)cc1 | 164 | 71* | -9 | 34 | 105* | 118*
Oc1c(/C=C/C=C/C=Nc2ccccc2)sc(=S)n1Cc1ccccc1 | 43* | 43* | . | 25 | 28* | 39*
COCCNC(=S)N/N=C/c1c2ccccc2cc2ccccc12 | 6 | 40* | -4 | 0 | 51* | 61*
CC(=O)NC1=NC(=O)/C(=C/c2cc(C)n(-c3ccc(NC(C)=O)cc3)c2C)S1 | 82* | 68* | 4 | 30 | 102* | 109*
O=C(COc1ccc(S(=O)(=O)N2CCCC2)cc1)N1CCN(c2ccccc2F)CC1 | 0 | -5 | 7 | -1 | . | .
CCN(CC)c1ccc(/C=c2\sc3nnc(-c4ccccc4Cl)n3c2=O)cc1 | 87 | + | -4 | -2 | 176* | 163*
Cc1ccc(/C=C2/NC(=O)N(Cc3ccccc3)C2=O)s1 | 55* | 88* | -8 | 22 | 91* | 95*
Cc1nc(NC(=O)c2ccccc2)sc1-c1csc(NCc2ccccc2)n1 | 3 | 4 | -17 | 32 | . | .
O=C1S/C(=C/c2ccccc2)C(=O)N1CC(O)Cn1c2ccccc2c2ccccc21 (centres undefined) | -1 | 3 | -3 | 3 | . | .
Cc1occc1C(=O)N/N=C/C1=C(N2CCOCC2)C(=C/c2ccc(Cl)cc2Cl)/CC1 | 27 | . | -5 | 6 | . | .
CCn1c(O)c(/C=N/N=C2CCCCC2)c2cc(C3=NNC(=O)CC3)ccc21 | 12 | 37* | -6 | 12 | 23 | 36*
CCN1CCN(Cc2ccc(NC(=O)c3ccc(C)c(NC(=O)c4ccno4)c3)cc2C(F)(F)F)CC1 | 5 | -1 | 1 | 9 | . | .
N#C/C(=C/c1ccc(N2CCOCC2)o1)C(=O)Nc1ccccc1 | 210 | . | -2 | -61 | . | .
COc1ccc(NC(=O)CCC(=O)c2cc(C)sc2C)cc1 | 0 | . | -4 | -5 | . | .
Cc1c(C(=O)O)cccc1-n1c(C)cc(/C=N/Nc2ccc([N+](=O)[O-])cn2)c1C | 6 | 28* | 13 | 9 | 47* | 57*
CC(C)N1CCc2c(sc(NC(=O)c3nc4ccccc4s3)c2C(N)=O)C1 | 18 | 19 | 1 | 17 | . | .
